Experimental data reported in ChEMBL document CHEMBL2086252, “Syntheses and evaluation of anticonvulsant activity of novel branched alkyl carbamates” (J Med Chem, 2012).
The source made the active and inactive calls. The calls are words filed in the database; no cut-off is given here.

Columns and labels:
[1] = system: Rattus norvegicus; assay: Neurotoxicity in pilocarpine-induced status epilepticus Sprague-Dawley albino rat model assessed as minimal motor impairment at 30 mg/kg, ip after 0.5 hrs by rotarod test; assay type: toxicity, organism-based; design: dose 30 mg/kg, route intraperitoneal; conditions: in vivo
Outline: (§1)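 Rat pilocarpine status epilepticus model: test carbamate given at 0 or 30 min after the first observed Racine stage 3 motor seizure, which marks SE onset. Neurotoxicity was scored within the same model.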

[2] = system: Rattus norvegicus; assay: Neurotoxicity in pilocarpine-induced status epilepticus Sprague-Dawley albino rat model assessed as minimal motor impairment at 100 mg/kg, ip after 1 hr by rotarod test; assay type: toxicity, organism-based; design: dose 100 mg/kg, route intraperitoneal; conditions: in vivo
[3] = system: Mus musculus; assay: Anticonvulsant activity in albino CF1 mouse assessed as protection against subcutaneous metrazol-induced seizures at 100 mg/kg, ip after 4 hrs; assay type: functional, organism-based; design: dose 100 mg/kg
Outline: (§2)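 Mice dosed ip at 30, 100 or 300 mg/kg, then tested 0.5 h and 4 h after administration in the MES or scMet test. Protection was recorded as animals protected over animals tested. Neurotoxicity was recorded as motor impairment or sedation, as animals affected over animals tested.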

[4] = system: Mus musculus; assay: Anticonvulsant activity in albino CF1 mouse assessed as protection against subcutaneous metrazol-induced seizures at 300 mg/kg, ip after 4 hrs; assay type: functional, organism-based; design: dose 300 mg/kg; outline: as §2
[5] = system: Rattus norvegicus; assay: Anticonvulsant activity in Sprague-Dawley albino rat assessed as protection against maximal electroshock-induced seizures at 30 mg/kg, po after 1 hr; assay type: functional, organism-based; design: dose 30 mg/kg
Outline: (§3)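 Rats dosed orally. Anti-MES protection was scored as animals protected over animals tested at each time after dosing. Neurotoxicity was scored as motor impairment or sedation, as animals affected over animals tested.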

[6] = system: Rattus norvegicus; assay: Neurotoxicity in pilocarpine-induced status epilepticus Sprague-Dawley albino rat model assessed as minimal motor impairment at 30 mg/kg, ip after 4 hrs by rotarod test; assay type: toxicity, organism-based; design: dose 30 mg/kg, route intraperitoneal; conditions: in vivo; outline: as §1
[7] = system: Rattus norvegicus; assay: Anticonvulsant activity in Sprague-Dawley albino rat assessed as protection against maximal electroshock-induced seizures at 30 mg/kg, po after 30 mins; assay type: functional, organism-based; design: dose 30 mg/kg; outline: as §3
[8] = system: Mus musculus; assay: Anticonvulsant activity in albino CF1 mouse assessed as protection against subcutaneous metrazol-induced seizures at 100 mg/kg, ip after 0.5 hrs; assay type: functional, organism-based; design: dose 100 mg/kg; outline: as §2
[9] = system: Mus musculus; assay: Anticonvulsant activity in albino CF1 mouse assessed as protection against subcutaneous metrazol-induced seizures at 30 mg/kg, ip after 4 hrs; assay type: functional, organism-based; design: dose 30 mg/kg; outline: as §2
[10] = system: Rattus norvegicus; assay: Anticonvulsant activity in Sprague-Dawley albino rat assessed as protection against maximal electroshock-induced seizures at 30 mg/kg, po after 2 hrs; assay type: functional, organism-based; design: dose 30 mg/kg; outline: as §3
[11] = system: Mus musculus; assay: Anticonvulsant activity in albino CF1 mouse assessed as protection against subcutaneous metrazol-induced seizures at 30 mg/kg, ip after 0.5 hrs; assay type: functional, organism-based; design: dose 30 mg/kg; outline: as §2
[12] = system: Mus musculus; assay: Anticonvulsant activity in albino CF1 mouse assessed as protection against maximal electroshock-induced seizures at 30 mg/kg, ip after 0.5 hrs; assay type: functional, organism-based; design: dose 30 mg/kg; outline: as §2
[13] = system: Rattus norvegicus; assay: Neurotoxicity in pilocarpine-induced status epilepticus Sprague-Dawley albino rat model assessed as minimal motor impairment at 30 mg/kg, ip after 0.25 hr by rotarod test; assay type: toxicity, organism-based; design: dose 30 mg/kg, route intraperitoneal; conditions: in vivo; outline: as §1
[14] = system: Rattus norvegicus; assay: Neurotoxicity in pilocarpine-induced status epilepticus Sprague-Dawley albino rat model assessed as minimal motor impairment at 300 mg/kg, ip after 0.25 hr by rotarod test; assay type: toxicity, organism-based; design: dose 300 mg/kg, route intraperitoneal; conditions: in vivo; outline: as §1
[15] = system: Rattus norvegicus; assay: Anticonvulsant activity in Sprague-Dawley albino rat assessed as protection against maximal electroshock-induced seizures at 30 mg/kg, po after 15 mins; assay type: functional, organism-based; design: dose 30 mg/kg; outline: as §3
[16] = system: Rattus norvegicus; assay: Neurotoxicity in pilocarpine-induced status epilepticus Sprague-Dawley albino rat model assessed as minimal motor impairment at 300 mg/kg, ip after 4 hrs by rotarod test; assay type: toxicity, organism-based; design: dose 300 mg/kg, route intraperitoneal; conditions: in vivo; outline: as §1
[17] = system: Rattus norvegicus; assay: Neurotoxicity in pilocarpine-induced status epilepticus Sprague-Dawley albino rat model assessed as minimal motor impairment at 300 mg/kg, ip after 1 hr by rotarod test; assay type: toxicity, organism-based; design: dose 300 mg/kg, route intraperitoneal; conditions: in vivo; outline: as §1
[18] = system: Rattus norvegicus; assay: Neurotoxicity in pilocarpine-induced status epilepticus Sprague-Dawley albino rat model assessed as minimal motor impairment at 300 mg/kg, ip after 2 hrs by rotarod test; assay type: toxicity, organism-based; design: dose 300 mg/kg, route intraperitoneal; conditions: in vivo; outline: as §1
[19] = system: Mus musculus; assay: Anticonvulsant activity in albino CF1 mouse assessed as protection against subcutaneous metrazol-induced seizures at 300 mg/kg, ip after 0.5 hrs; assay type: functional, organism-based; design: dose 300 mg/kg; outline: as §2
[20] = system: Rattus norvegicus; assay: Neurotoxicity in pilocarpine-induced status epilepticus Sprague-Dawley albino rat model assessed as minimal motor impairment at 30 mg/kg, ip after 2 hrs by rotarod test; assay type: toxicity, organism-based; design: dose 30 mg/kg, route intraperitoneal; conditions: in vivo; outline: as §1
[21] = system: Mus musculus; assay: Anticonvulsant activity in albino CF1 mouse assessed as protection against maximal electroshock-induced seizures at 30 mg/kg, ip after 4 hrs; assay type: functional, organism-based; design: dose 30 mg/kg; outline: as §2
[22] = system: Rattus norvegicus; assay: Neurotoxicity in pilocarpine-induced status epilepticus Sprague-Dawley albino rat model assessed as minimal motor impairment at 300 mg/kg, ip after 0.5 hrs by rotarod test; assay type: toxicity, organism-based; design: dose 300 mg/kg, route intraperitoneal; conditions: in vivo; outline: as §1
[23] = system: Rattus norvegicus; assay: Neurotoxicity in pilocarpine-induced status epilepticus Sprague-Dawley albino rat model assessed as minimal motor impairment at 100 mg/kg, ip after 0.25 hr by rotarod test; assay type: toxicity, organism-based; design: dose 100 mg/kg, route intraperitoneal; conditions: in vivo
[24] = system: Mus musculus; assay: Anticonvulsant activity in albino CF1 mouse assessed as protection against maximal electroshock-induced seizures at 300 mg/kg, ip after 0.5 hrs; assay type: functional, organism-based; design: dose 300 mg/kg; outline: as §2
[25] = system: Rattus norvegicus; assay: Neurotoxicity in Sprague-Dawley albino rat assessed as minimal motor impairment at 30 mg/kg, po by rotarod test; assay type: toxicity, organism-based; design: dose 30 mg/kg, route oral; conditions: in vivo; outline: as §3
[26] = system: Mus musculus; assay: Neurotoxicity in albino CF1 mouse assessed as minimal motor impairment at 300 mg/kg, ip after 4 hrs by rotarod test; assay type: toxicity, organism-based; design: dose 300 mg/kg, route intraperitoneal; conditions: in vivo; outline: as §2
[27] = system: Rattus norvegicus; assay: Anticonvulsant activity in Sprague-Dawley albino rat assessed as protection against maximal electroshock-induced seizures at 30 mg/kg, po after 4 hrs; assay type: functional, organism-based; design: dose 30 mg/kg; outline: as §3
[28] = system: Mus musculus; assay: Anticonvulsant activity in albino CF1 mouse assessed as protection against maximal electroshock-induced seizures at 100 mg/kg, ip after 4 hrs; assay type: functional, organism-based; design: dose 100 mg/kg; outline: as §2
[29] = system: Rattus norvegicus; assay: Neurotoxicity in pilocarpine-induced status epilepticus Sprague-Dawley albino rat model assessed as minimal motor impairment at 100 mg/kg, ip after 4 hrs by rotarod test; assay type: toxicity, organism-based; design: dose 100 mg/kg, route intraperitoneal; conditions: in vivo
[30] = system: Rattus norvegicus; assay: Neurotoxicity in pilocarpine-induced status epilepticus Sprague-Dawley albino rat model assessed as minimal motor impairment at 100 mg/kg, ip after 0.5 hrs by rotarod test; assay type: toxicity, organism-based; design: dose 100 mg/kg, route intraperitoneal; conditions: in vivo
[31] = system: Mus musculus; assay: Anticonvulsant activity in albino CF1 mouse assessed as protection against maximal electroshock-induced seizures at 300 mg/kg, ip after 4 hrs; assay type: functional, organism-based; design: dose 300 mg/kg; outline: as §2
[32] = system: Rattus norvegicus; assay: Neurotoxicity in pilocarpine-induced status epilepticus Sprague-Dawley albino rat model assessed as minimal motor impairment at 100 mg/kg, ip after 2 hrs by rotarod test; assay type: toxicity, organism-based; design: dose 100 mg/kg, route intraperitoneal; conditions: in vivo
[33] = system: Mus musculus; assay: Neurotoxicity in albino CF1 mouse assessed as minimal motor impairment at 30 mg/kg, ip after 0.5 hrs by rotarod test; assay type: toxicity, organism-based; design: dose 30 mg/kg, route intraperitoneal; conditions: in vivo; outline: as §2
[34] = system: Rattus norvegicus; assay: Neurotoxicity in pilocarpine-induced status epilepticus Sprague-Dawley albino rat model assessed as minimal motor impairment at 30 mg/kg, ip after 1 hr by rotarod test; assay type: toxicity, organism-based; design: dose 30 mg/kg, route intraperitoneal; conditions: in vivo; outline: as §1
[35] = Neurotoxicity in po dosed Sprague-Dawley albino rat assessed as minimal motor impairment by rotarod test; assay type: toxicity, organism-based; conditions: in vivo
Outline: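 Rats dosed orally; 4 rats per time point after dosing. Neurotoxicity was scored as motor impairment or sedation and reported as number of animals affected over number tested.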

[36] = system: Rattus norvegicus; assay: Anticonvulsant activity in po dosed Sprague-Dawley albino rat assessed as protection against subcutaneous metrazol-induced seizures; assay type: functional
Outline: (§4)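 Quantitative testing: rats dosed orally or ip in MES and scMet tests, and mice dosed ip, including the 6 Hz (32 mA) psychomotor seizure test. ED50 and TD50 were reported in mg/kg with ranges in parentheses. Protective index was calculated as TD50/ED50.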

[37] = system: Rattus norvegicus; assay: Protective index, ratio of TD50 for po dosed Sprague-Dawley albino rat by rotarod test to ED50 for po dosed Sprague-Dawley albino rat by maximal electroshock seizures test; assay type: functional
Outline: (§5)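 Protective index calculated as TD50/ED50, with TD50 and ED50 taken from the same species and dosing route.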

[38] = system: Rattus norvegicus; assay: Protective index, ratio of TD50 for po dosed Sprague-Dawley albino rat by rotarod test to ED50 for po dosed Sprague-Dawley albino rat by subcutaneous metrazol seizures test; assay type: functional; outline: as §5
[39] = system: Rattus norvegicus; assay: Anticonvulsant activity in po dosed Sprague-Dawley albino rat assessed as protection against maximal electroshock-induced seizures; assay type: functional; outline: as §4
[40] = system: Mus musculus; assay: Neurotoxicity in albino CF1 mouse assessed as minimal motor impairment at 100 mg/kg, ip after 4 hrs by rotarod test; assay type: toxicity, organism-based; design: dose 100 mg/kg, route intraperitoneal; conditions: in vivo; outline: as §2
[41] = system: Mus musculus; assay: Anticonvulsant activity in albino CF1 mouse assessed as protection against maximal electroshock-induced seizures at 100 mg/kg, ip after 0.5 hrs; assay type: functional, organism-based; design: dose 100 mg/kg; outline: as §2
[42] = system: Mus musculus; assay: Neurotoxicity in albino CF1 mouse assessed as minimal motor impairment at 100 mg/kg, ip after 0.5 hrs by rotarod test; assay type: toxicity, organism-based; design: dose 100 mg/kg, route intraperitoneal; conditions: in vivo; outline: as §2
[43] = system: Mus musculus; assay: Neurotoxicity in albino CF1 mouse assessed as minimal motor impairment at 300 mg/kg, ip after 0.5 hrs by rotarod test; assay type: toxicity, organism-based; design: dose 300 mg/kg, route intraperitoneal; conditions: in vivo; outline: as §2
[44] = system: Mus musculus; assay: Neurotoxicity in albino CF1 mouse assessed as minimal motor impairment at 30 mg/kg, ip after 4 hrs by rotarod test; assay type: toxicity, organism-based; design: dose 30 mg/kg, route intraperitoneal; conditions: in vivo; outline: as §2

Row | SMILES | Activity [1] | Activity [3] | Activity [4] | Activity [6] | Activity [7] | Activity [8] | Activity [9] | Activity [11] | Activity [12] | Activity [13] | Activity [14] | Activity [15] | Activity [16] | Activity [17] | Activity [19] | Activity [20] | Activity [21] | Activity [22] | Activity [23] | Activity [24] | further results
1 | CCCC(CCC)COC(=O)NC | Non-toxic | inactive | inactive | Non-toxic | inactive | inactive | inactive | inactive | inactive | Non-toxic | Toxic | inactive | Toxic | Toxic | Active | Non-toxic | inactive | Toxic | Toxic | Active | Activity [2]: Toxic; Activity [5]: inactive; Activity [10]: inactive; Activity [18]: Toxic; Activity [25]: Non-toxic; Activity [26]: Non-toxic; Activity [27]: inactive; Activity [28]: inactive; Activity [29]: Non-toxic; Activity [30]: Toxic; Activity [31]: Active; Activity [32]: Non-toxic; Activity [33]: Non-toxic; Activity [34]: Non-toxic
2 | NC(=O)OC[C@@H](O)c1ccccc1Cl [CARISBAMATE] | – | – | – | – | – | – | – | – | – | – | – | – | – | – | – | – | – | – | – | – | TD50 [35]: 137 mg/kg; ED50 [36]: 58 mg/kg; Ratio TD50/ED50 [37]: 18; Ratio TD50/ED50 [38]: 2.4; ED50 [39]: 8 mg/kg
3 | CCC(COC(N)=O)CC(C)C (racemic) | Non-toxic | inactive | inactive | Non-toxic | inactive | inactive | inactive | inactive | inactive | Non-toxic | Toxic | inactive | Non-toxic | Toxic | Active | Non-toxic | inactive | Toxic | Toxic | Active | Activity [40]: Non-toxic; Activity [41]: inactive; Activity [42]: Non-toxic; Activity [43]: Toxic; Activity [25]: Non-toxic; Activity [26]: Non-toxic; Activity [27]: inactive; Activity [44]: Non-toxic; Activity [28]: inactive; Activity [29]: Non-toxic; Activity [30]: Toxic; Activity [31]: inactive; Activity [32]: Non-toxic; Activity [33]: Non-toxic; Activity [34]: Non-toxic
